Holding throughout (type): functional
The species named for assay [1] is Mus musculus.
The species entered for assay [2] is Cavia porcellus. As to the kind of experiment: (§1) Inhibitory effect on the response of isolated ileum to acetylcholine (anti-ACh activity) in guinea pig was determined. In a few lines: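 Ileum contraction to acetylcholine (1.1 × 10^-4 mM), with compound added 2 min before the agonist. Three concentrations per compound, percent inhibition averaged over four experiments. ID50 is derived graphically.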

For assay [3], the system named is Mus musculus. The experiment in a line: Percent inhibition of the charcoal meal transfer in mice(100 mg/kg) was determined. An outline of the steps:
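Male ddN mice (20–25 g) are fasted 18 h and dosed orally. Charcoal meal (5% charcoal in 10% tragacanth) is given orally 20 min later, and mice are killed after 30 min. Charcoal travel is expressed as % of small-intestine length (pylorus to caecum). The group mean (n=7) is compared with the vehicle group (n=7) as percent change.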

The species entered for assay [4] is Cavia porcellus. Described as §1. An outline of the steps: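 Isolated ileum contracted with acetylcholine (1.1 × 10^-4 mM). Test compound added 2 min before the agonist. Each compound was tested at three concentrations, with percent inhibition of the contraction as the mean of four experiments. ID50, the concentration giving 50% inhibition, was read off by the usual graphic method.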
This is another data set of the same source.

`Br.N#C/C(=C\c1ccccc1OCCN1CCCCCC1)c1noc2ccccc12` had an Inhibition in assay [1] of 27%.
With `Cl.N#C/C(=C\c1ccccc1OCCCCN1CCOCC1)c1noc2ccccc12`, in assay [1], the Inhibition came out at 22%.
`Cl.N#C/C(=C\c1ccccc1OCCCN1CCOCC1)c1noc2ccccc12` registered an Inhibition in assay [1] of 46%.
The same measure, in the same setting: the figure for `Cl.N#C/C(=C\c1cccc(OCCN2CCOCC2)c1)c1noc2ccccc12` is 32%.
Still for that read-out and setting: the figure for `Cl.N#C/C(=C\c1ccccc1OCCN1CCCC1)c1noc2ccccc12` is 22%.
Still for that read-out and setting: the figure for `CCN(CC)CCOc1ccccc1/C=C(\C#N)c1noc2ccccc12.Cl` is 20%; for `Cl.N#C/C(=C\c1ccccc1OCCN1CCOCC1)c1noc2ccc(O)cc12` it is 4%.
`Cl.N#C/C(=C\c1ccc(OCCCN2CCCCC2)cc1)c1noc2ccccc12.O` had an Inhibition in assay [1] of 19%.
Compound `COc1ccc2onc(/C(C#N)=C/c3ccccc3OCCN3CCOCC3)c2c1.Cl` displayed an ID50 in assay [2] of 32 µM. The compound also yielded an Inhibition in assay [1] of 48%.
Take `COc1ccc2onc(/C(C#N)=C/c3ccccc3OCCN3CCCC3)c2c1.Cl.O`: the Inhibition in assay [1] was 33%.
As to `COc1ccc2onc(/C(C#N)=C/c3ccccc3OCCN3CCCCC3)c2c1.Cl.O`, the ID50 in assay [2] stood at 25 µM. The same compound registered an Inhibition in assay [3] of 51%.
As to `Cl.N#C/C(=C\c1ccccc1OCCN1CCCCC1)c1noc2ccc(O)cc12`, the Inhibition in assay [1] came out at 39%.
Compound `CCN(CC)CCOc1ccccc1/C=C(\C#N)c1noc2ccc(O)cc12.Cl` gave an Inhibition in assay [1] of 14%.
On the same count and under the same terms, the figure for `Cl.N#C/C(=C\c1ccccc1OCCCN1CCCCCC1)c1noc2ccccc12` is 21%; for `CN(C)CCCOc1ccccc1/C=C(\C#N)c1noc2ccccc12.Cl` it is 9%.
In turn, `CN(C)CCOc1ccccc1/C=C(\C#N)c1noc2ccccc12.Cl.O` displayed an ID50 in assay [2] of 16 µM. Besides, the Inhibition in assay [1] came to 37%.
In assay [2], `Cl.N#C/C(=C\c1ccccc1OCCN1CCCCC1)c1noc2ccccc12.O` gave an ID50 of 8.7 µM. This compound also showed an Inhibition in assay [1] of 45%.
The corresponding values for `Cl.N#C/C(=C\c1ccccc1OCCN1CCOCC1)c1noc2ccccc12.O` are 22 µM and 55%.
For the compound `Cl.N#C/C(=C\c1ccccc1OCCN1CCOCC1)c1noc2ccc(Cl)cc12.O`, the Inhibition in assay [1] is 11%.
In turn, `Cl.N#C/C(=C\c1ccccc1OCCN1CCCCC1)c1noc2ccc(Cl)cc12.O` yielded an Inhibition in assay [1] of 37%.
`Cl.N#C/C(=C\c1ccccc1OCCN1CCCC1)c1noc2ccc(Cl)cc12` displayed an Inhibition in assay [1] of 19%.
For `CN(C)CCOc1ccccc1/C=C(\C#N)c1noc2ccc(Cl)cc12.Cl`, the Inhibition in assay [1] stood at 11%.
As for `C[N+]1(CCOc2ccccc2/C=C(\C#N)c2noc3ccccc23)CCOCC1.[I-]`, the Inhibition in assay [1] turned out to be 12%.
Regarding `CN1[C@@H]2CC[C@H]1C[C@@H](OC(=O)C(CO)c1ccccc1)C2.O=S(=O)(O)O` (stereo not given in full) [ATROPINE SULFATE], the ID50 in assay [2] turned out to be 0.0072 µM. The compound also returned an Inhibition in assay [1] of 27%.
Take `CCCC[N+]1(C)[C@@H]2C[C@@H](OC(=O)[C@H](CO)c3ccccc3)C[C@H]1[C@@H]1O[C@@H]12.[Br-]` (stereo not given in full) [BUTYLSCOPOLAMINE BROMIDE]: the ID50 in assay [2] is 0.075 µM. In assay [1], this compound had an Inhibition of 19%.
Take `CN1CC[C@]23c4c5ccc(O)c4O[C@H]2[C@@H](O)C=C[C@H]3[C@H]1C5.Cl` [MORPHINE HYDROCHLORIDE]: the ID50 in assay [4] was 5.3 µM. The compound also returned an Inhibition in assay [1] of 64%.
Compound `COc1ccc(Cc2nccc3cc(OC)c(OC)cc23)cc1OC.Cl` [PAPAVERINE HYDROCHLORIDE] had an Inhibition in assay [1] of 1%.

Values taken from ChEMBL document CHEMBL1122186, “Synthesis and spasmolytic activities of 2-(1,2-benzisoxazol-3-yl)-3-[[omega-(dialkylamino)alkoxy]phenyl]acrylonitriles” (1982).
